Test results published in ChEMBL document CHEMBL1275427, “Antimicrobial susceptibilities of geographically diverse clinical human isolates of Leptospira” (2008).
In brackets after ≈: the same amount, converted by molar mass.

Experiments:
Type in all cases: functional
[1] = Antimicrobial activity against Leptospira interrogans serovar Icterohaemorrhagiae isolate 3 by broth microdilution method
Procedure, shortened: (§1)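 Strains grown 7 days in EMJH medium at 30°C; inoculum counted by Petroff-Hausser chamber under dark-field microscopy and added at 2 × 10^6 organisms/ml. Twofold serial dilutions in EMJH, final 32.0 to 0.016 μg/ml (units/ml for penicillin), 96-well round-bottom plates, 30°C. alamarBlue added day 3; colour read day 5. MIC is lowest concentration without blue-to-pink change. Triplicate runs, median reported; L. interrogans Icterohaemorrhagiae quality control.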

[2] = system: Leptospira kirschneri serovar Grippotyphosa; experiment: Antimicrobial activity against Leptospira kirschneri serovar Grippotyphosa isolate 13 by broth microdilution method
Procedure, shortened: (§2)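 Serial twofold dilutions in EMJH medium, final 32.0 to 0.016 μg/ml (units/ml for penicillin). Inoculum from 7-day EMJH cultures grown at 30°C, counted by Petroff-Hausser chamber under dark-field microscopy, added at 2 × 10^6 organisms/ml. Plates incubated at 30°C; alamarBlue added on day 3 and colour read on day 5. MIC is the lowest concentration without blue-to-pink change; median of triplicate runs.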

[3] = Antimicrobial activity against Leptospira interrogans serovar Grippotyphosa isolate 2 by broth microdilution method; procedure, shortened: as §2
Leptospira weilii [4] = experiment: Antimicrobial activity against Leptospira weilii isolate 6 by broth microdilution method; procedure, shortened: as §1
[5] = Antimicrobial activity against Leptospira interrogans serovar Bataviae isolate 1 by broth microdilution method; procedure, shortened: as §1
[6] = Antimicrobial activity against Leptospira interrogans serovar Pyrogenes isolate 5 by broth microdilution method; procedure, shortened: as §1
[7] = Antimicrobial activity against Leptospira interrogans serovar Icterohaemorrhagiae isolate 10 by broth microdilution method; procedure, shortened: as §1
[8] = Antimicrobial activity against Leptospira interrogans serovar Canicola isolate 11 by broth microdilution method; procedure, shortened: as §1
[9] = Antimicrobial activity against Leptospira interrogans serovar Pomona isolate 4 by broth microdilution method; procedure, shortened: as §1
[10] = Antimicrobial activity against Leptospira interrogans isolate 7 by broth microdilution method; procedure, shortened: as §2
Leptospira weilii [11] = experiment: Antimicrobial activity against Leptospira weilii isolate 8 by broth microdilution method; procedure, shortened: as §1
[12] = Antimicrobial activity against Leptospira interrogans serovar Pomona isolate 12 by broth microdilution method; procedure, shortened: as §1
[13] = Antimicrobial activity against Leptospira interrogans serovar Icterohaemorrhagiae isolate 9 by broth microdilution method; procedure, shortened: as §1
[14] = Leptospira interrogans, isolate 3, read-out: MIC
[15] = Leptospira kirschneri, isolate 13, read-out: MIC
[16] = Leptospira weilii, isolate 6, read-out: MIC
[17] = Leptospira interrogans, isolate 1, read-out: MIC
[18] = Leptospira interrogans, isolate 5, read-out: MIC
[19] = Leptospira interrogans, isolate 10, read-out: MIC
[20] = Leptospira interrogans, isolate 11, read-out: MIC
[21] = Leptospira interrogans, isolate 4, read-out: MIC
[22] = Leptospira interrogans, isolate 7, read-out: MIC
[23] = Leptospira weilii, isolate 8, read-out: MIC
[24] = Leptospira interrogans, isolate 12, read-out: MIC
[25] = Leptospira interrogans, isolate 9, read-out: MIC

Row | SMILES | MIC [1, 14] [µg/mL] | MIC [2, 15] [µg/mL] | MIC [3] [µg/mL] | MIC (Leptospira weilii [4]; [16]) [µg/mL] | MIC [5, 17] [µg/mL] | MIC [6, 18] [µg/mL] | MIC [7, 19] [µg/mL] | MIC [8, 20] [µg/mL] | MIC [9, 21] [µg/mL] | MIC [10, 22] [µg/mL] | MIC (Leptospira weilii [11]; [23]) [µg/mL] | MIC [12, 24] [µg/mL] | MIC [13, 25] [µg/mL] | other results
1 | CN(C)[C@@H]1C(O)=C(C(N)=O)C(=O)[C@@]2(O)C(O)=C3C(=O)c4c(O)cccc4[C@@](C)(O)[C@H]3C[C@@H]12 [TETRACYCLINE] | 4 (≈ 9 µM) | < 0.016 | 1 (≈ 2.25 µM) | 1 (≈ 2.25 µM) | 1 (≈ 2.25 µM) | 4 (≈ 9 µM) | 0.5 (≈ 1.13 µM) | 0.125 (≈ 0.281 µM) | 2 (≈ 4.5 µM) | 1 (≈ 2.25 µM) | 0.5 (≈ 1.13 µM) | 0.125 (≈ 0.281 µM) | 1 (≈ 2.25 µM) | –
2 | O=C(O)c1cn(C2CC2)c2cc(N3CCNCC3)c(F)cc2c1=O [CIPROFLOXACIN] | 0.125 (≈ 0.377 µM) | 0.03 (≈ 0.0905 µM) | 0.125 (≈ 0.377 µM) | 0.125 (≈ 0.377 µM) | 0.125 (≈ 0.377 µM) | 0.125 (≈ 0.377 µM) | 0.125 (≈ 0.377 µM) | 0.06 (≈ 0.181 µM) | 0.25 (≈ 0.754 µM) | 0.125 (≈ 0.377 µM) | 0.125 (≈ 0.377 µM) | 0.06 (≈ 0.181 µM) | 0.125 (≈ 0.377 µM) | –
3 | CO/N=C(\C(=O)N[C@@H]1C(=O)N2C(C(=O)O)=C(COC(C)=O)CS[C@H]12)c1csc(N)n1 [CEFOTAXIME] | < 0.016 | < 0.016 | 0.03 (≈ 0.0659 µM) | 0.03 (≈ 0.0659 µM) | < 0.016 | < 0.016 | < 0.016 | < 0.016 | < 0.016 | 0.03 (≈ 0.0659 µM) | 0.03 (≈ 0.0659 µM) | < 0.016 | < 0.016 | –
4 | CO/N=C(\C(=O)N[C@@H]1C(=O)N2C(C(=O)[O-])=C(C[N+]3(C)CCCC3)CS[C@H]12)c1csc(N)n1 [CEFEPIME] | < 0.016 | < 0.016 | < 0.016 | < 0.016 | < 0.016 | < 0.016 | < 0.016 | < 0.016 | < 0.016 | < 0.016 | < 0.016 | < 0.016 | < 0.016 | –
5 | COc1c(N2C[C@@H]3CCCN[C@@H]3C2)c(F)cc2c(=O)c(C(=O)O)cn(C3CC3)c12 [MOXIFLOXACIN] | 0.06 (≈ 0.149 µM) | 0.03 (≈ 0.0747 µM) | 0.06 (≈ 0.149 µM) | 0.06 (≈ 0.149 µM) | 0.06 (≈ 0.149 µM) | 0.06 (≈ 0.149 µM) | 0.125 (≈ 0.311 µM) | 0.03 (≈ 0.0747 µM) | 0.125 (≈ 0.311 µM) | 0.06 (≈ 0.149 µM) | 0.125 (≈ 0.311 µM) | < 0.016 | 0.125 (≈ 0.311 µM) | –
6 | C[C@H]1c2cccc(O)c2C(=O)C2=C(O)[C@]3(O)C(=O)C(C(N)=O)=C(O)[C@@H](N(C)C)[C@@H]3[C@@H](O)[C@@H]21.O [DOXYCYCLINE] | 2 | < 0.016 | 1 | 0.5 | 1 | 1 | 0.5 | 0.06 | 2 | 0.25 | 0.5 | 0.06 | 0.25 | –
7 | CC[C@H]1OC(=O)[C@H](C)[C@@H](O[C@H]2C[C@@](C)(OC)[C@@H](O)[C@H](C)O2)[C@H](C)[C@@H](O[C@@H]2O[C@H](C)C[C@H](N(C)C)[C@H]2O)[C@](C)(O)C[C@@H](C)CN(C)[C@H](C)[C@@H](O)[C@]1(C)O [AZITHROMYCIN] | < 0.016 | < 0.016 | < 0.016 | < 0.016 | < 0.016 | < 0.016 | < 0.016 | < 0.016 | < 0.016 | < 0.016 | < 0.016 | < 0.016 | < 0.016 | –
8 | CC1(C)S[C@@H]2[C@H](NC(=O)[C@H](N)c3ccccc3)C(=O)N2[C@H]1C(=O)O [AMPICILLIN] | < 0.016 | < 0.016 | < 0.016 | < 0.016 | < 0.016 | < 0.016 | < 0.016 | < 0.016 | < 0.016 | < 0.016 | < 0.016 | < 0.016 | < 0.016 | –
9 | CC[C@H]1OC(=O)[C@H](C)[C@@H](O[C@H]2C[C@@](C)(OC)[C@@H](O)[C@H](C)O2)[C@H](C)[C@@H](O[C@@H]2O[C@H](C)C[C@H](N(C)C)[C@H]2O)[C@](C)(OC)C[C@@H](C)C(=O)[C@H](C)[C@@H](O)[C@]1(C)O [CLARITHROMYCIN] | < 0.016 | < 0.016 | < 0.016 | < 0.016 | < 0.016 | < 0.016 | < 0.016 | < 0.016 | < 0.016 | < 0.016 | < 0.016 | < 0.016 | < 0.016 | –
10 | CO/N=C(\C(=O)N[C@@H]1C(=O)N2C(C(=O)O)=C(CSc3nc(=O)c(O)nn3C)CS[C@H]12)c1csc(N)n1 [CEFTRIAXONE] | < 0.016 | < 0.016 | 0.06 (≈ 0.108 µM) | 0.06 (≈ 0.108 µM) | 0.03 (≈ 0.0541 µM) | < 0.016 | < 0.016 | 0.03 (≈ 0.0541 µM) | 0.06 (≈ 0.108 µM) | 0.06 (≈ 0.108 µM) | 0.03 (≈ 0.0541 µM) | < 0.016 | < 0.016 | –
11 | C[C@H]1COc2c(N3CCN(C)CC3)c(F)cc3c(=O)c(C(=O)O)cn1c23.C[C@H]1COc2c(N3CCN(C)CC3)c(F)cc3c(=O)c(C(=O)O)cn1c23.O [LEVOFLOXACIN] | 0.06 | < 0.016 | 0.06 | 0.06 | 0.06 | 0.06 | 0.125 | 0.03 | 0.125 | 0.06 | 0.125 | < 0.016 | 0.125 | –
12 | CC1(C)S[C@@H]2[C@H](NC(=O)Cc3ccccc3)C(=O)N2[C@H]1C(=O)O [PENICILLIN G] | – | – | – | – | – | – | – | – | – | – | – | – | – | MIC [1]: <0.016 U/ml; MIC [2]: 0.125 U/ml; MIC (Leptospira weilii [4]): 0.03 U/ml; MIC [5]: <0.016 U/ml; MIC [6]: <0.016 U/ml; MIC [7]: <0.016 U/ml; MIC [8]: 0.25 U/ml; MIC [9]: 0.06 U/ml; MIC [10]: 0.06 U/ml; MIC (Leptospira weilii [11]): 0.06 U/ml; MIC [12]: 0.06 U/ml; MIC [13]: <0.016 U/ml
